From PubChem
TAAR1 antag – antagonists of human TAAR1. inhibition, % at 3 µM. hit rate 1.5% among 360,000. CHO RD-HGA16 TAAR1, Fluo-8 calcium fluorescence, antagonist. AID 624466;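 active = inhibition above a per-plate cutoff, the mean inhibition of test compounds on that plate plus 3 SD, cut at about 49% in these data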;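 also: 0% = DMSO plus EC80 beta-PEA response and 100% = DMSO alone without agonist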
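System: CHO RD-HGA16 cells bearing hTAAR1. Reagent: EC80 β-phenethylamine stimulus. Schedule: seeding 17-24 h prior, 75-min 37 °C, 30-min RT dye loading. Signal: Fluo-8 intracellular calcium dye fluorescence, real-time kinetic reads. Read-out: % inhibition from peak post-agonist over basal fluorescence ratio. Benchmarks: vehicle wells and EC80 agonist wells. Replicates: n of 1.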
OXTR potentiator – potentiators of human oxytocin receptor; CHO-OTR cells, Fluo-8 calcium fluorescence, potentiator mode; 0% = oxytocin EC15, 100% = EC100; activation, % at 3 µM; hit rate 0.061% among 320,000; AID 2445;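 active = activation above that plate's cutoff, the mean activation of tested compounds plus 3 SD, cut at about 6.6% in these data, passing the limit was not always enough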;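 also: 100% uses oxytocin at 75 nM as the full agonist control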
Target sequence (P30559 whole entry, looked up): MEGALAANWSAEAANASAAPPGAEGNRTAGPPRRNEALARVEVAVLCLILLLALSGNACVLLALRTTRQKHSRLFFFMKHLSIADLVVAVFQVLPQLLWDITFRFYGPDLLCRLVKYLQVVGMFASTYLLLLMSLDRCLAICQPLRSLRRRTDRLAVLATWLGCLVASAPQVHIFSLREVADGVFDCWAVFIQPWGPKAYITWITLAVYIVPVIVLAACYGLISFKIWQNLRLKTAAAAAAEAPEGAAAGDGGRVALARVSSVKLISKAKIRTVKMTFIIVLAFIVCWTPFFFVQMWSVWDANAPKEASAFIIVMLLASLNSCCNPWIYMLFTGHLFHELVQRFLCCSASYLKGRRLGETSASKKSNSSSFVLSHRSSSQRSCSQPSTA
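Assay system: CHO-OTR cells, human receptor / Also added: oxytocin at about EC15, sub-maximal agonist stimulus / Dosing: single dose, 3.0 µM nominal final compound concentration / Incubation: 6 min pre-incubation, 100 s read / Technique: Fluo-8 calcium dye fluorescence / Read-out: % activation vs EC15 and EC100 oxytocin / Benchmarks: EC15 oxytocin low, 75 nM oxytocin high / Replicates: singlicate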
V1aR counter – V1a receptor agonism, counter-screen for OXTR agonists. CHO-V1R cells, Fluo-8 calcium fluorescence, agonist mode; 0% DMSO, 100% 3 nM vasopressin. activation, % at 3 µM. hit rate 0.25% among 320,000. AID 2797;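 active = activation above the mean activation of all tested compounds plus 3 SD, per screening run, cut at about 20% in these data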;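 also: signal is peak over basal fluorescence ratio across a 100 second FLIPR read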
OXTR agonist – human OXTR agonism; hit rate 0.32% among 320,000; activation, % at 3 µM; AID 2435; CHO-OTR cells, Fluo-8 calcium fluorescence; normalized: DMSO 0%, oxytocin 100%; P30559;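 active = activation above the mean of all tested compounds plus 3 SD, cutoff set per screening run, cut at about 20% in these data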;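 also: peak over basal fluorescence ratio from a 100 s FLIPR kinetic read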
TAAR1 agonist – human TAAR1 agonism. CHO RD-HGA16 TAAR1, Fluo-8 calcium fluorescence; vehicle wells 0%, saturating PEA agonist 100%. activation, % at 3 µM. hit rate 0.99% among 360,000;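 active = activation above the mean activation of all test compounds in the run plus 3 SD, cut at about 38% in these data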
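System: CHO-derived RD-HGA16 cells with stable Gα16 and human TAAR1. Times: 17-24 h plating, Fluo-8 75 min 37 °C, 30 min RT. Measured by: calcium-sensitive Fluo-8 signal, excitation 470-495, emission 515-575 nm. Read-out basis: % activation relative to PEA EC100 response. Control set: DMSO and PEA EC100. Repeats: no replicates (n 1).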
An asterisk follows results filed as active. An excerpt weighted towards active compounds, which were near 2.3% of everything screened.

How did Cc1nc(C(=O)Nc2ccccc2)sc1C1(C)CC(c2cccnc2)=NO1 (centres undefined) do in these assays?
TAAR1 antag: 17; OXTR potentiator: -13; V1aR counter: 7; OXTR agonist: 7; TAAR1 agonist: 7

How did CCOC(=O)c1c(C)[nH]c(C(=O)COC(=O)/C=C/c2ccc(OC(F)F)cc2)c1C do in these assays?
TAAR1 antag: -3; OXTR potentiator: -2; V1aR counter: 0; OXTR agonist: 0; TAAR1 agonist: 0

Results for CCN(CC)C(=O)CSc1nc2ccc(NC(=O)CSc3nnc(COc4ccccc4C)n3C)cc2s1 ?
TAAR1 antag: 56*; OXTR potentiator: -11; V1aR counter: 1; OXTR agonist: 0; TAAR1 agonist: 17

What do the screens show for `CC(C)CCN1C(=O)c2cccc3c(N)ccc(c23)C1=O`?
TAAR1 antag: 78*; OXTR potentiator: -20; V1aR counter: 170*; OXTR agonist: 128*; TAAR1 agonist: 149*

What do the screens show for `Cc1cc(C)c(NC(=O)COC(=O)c2ccc([N+](=O)[O-])s2)c(C)c1`?
TAAR1 antag: -15; OXTR potentiator: -6; V1aR counter: 2; OXTR agonist: -1; TAAR1 agonist: 3

Results for CC1NC(=O)c2cc3ccccc3cc2-n2c1nc1cc(Cl)ccc1c2=O (centres undefined) ?
TAAR1 antag: -29; TAAR1 agonist: 2

How did COc1ccc(-n2nc(C(=O)NCC(=O)N3CCCC(C)C3)c3ccccc3c2=O)cc1Cl (centres undefined) do in these assays?
TAAR1 antag: 41; OXTR potentiator: -8; V1aR counter: -2; OXTR agonist: -2; TAAR1 agonist: 18

How did CCN(CC)S(=O)(=O)c1ccc(N2CCOCC2)c(NC(=O)c2ccc3ccccc3c2)c1 do in these assays?
TAAR1 antag: -11; OXTR potentiator: -3; V1aR counter: 0; OXTR agonist: -1; TAAR1 agonist: -1

Results for Cc1nn(C)c(C)c1/C=N/N=C1\CCC2C3CCc4cc(O)ccc4C3CCC12C (centres undefined) ?
TAAR1 antag: 63*; OXTR potentiator: -21; V1aR counter: 9; OXTR agonist: 11; TAAR1 agonist: 14

What do the screens show for `CCN(CC)c1ccc(S(=O)(=O)N2CCOCC2)cc1NC(=O)COC(=O)/C=C/c1ccc(O)c(OC)c1`?
TAAR1 antag: 45; TAAR1 agonist: 9

Results for CC1(C(=O)NCc2cccc3ccccc23)CCN1C(=O)Cc1ccc(-c2ccccc2)cc1 (centres undefined) ?
TAAR1 antag: 49*; TAAR1 agonist: 4

What do the screens show for `CCN(CC)c1ccc2c(-c3ccc(S(=O)(=O)O)cc3S(=O)(=O)[O-])c3ccc(=[N+](CC)CC)cc-3oc2c1`?
OXTR potentiator: -10; V1aR counter: 180*; OXTR agonist: 266*

What do the screens show for `Cc1ccc(SCC(=O)c2cc(C)c(O)c(C)c2)cc1`?
TAAR1 antag: 16; OXTR potentiator: -21; V1aR counter: -1; OXTR agonist: -2; TAAR1 agonist: 0

What do the screens show for `Cc1ccc(SCc2c(C(=O)N/N=C/c3cccs3)nnn2-c2nonc2N)cc1`?
TAAR1 antag: 62*; TAAR1 agonist: 8

Results for Cc1ccc(NC(=O)COC(=O)c2ccc([N+](=O)[O-])s2)c(C)c1 ?
TAAR1 antag: -6; OXTR potentiator: -9; V1aR counter: -1; OXTR agonist: -1; TAAR1 agonist: 39*

How did Cn1c(N)c(C(=O)COC(=O)Cc2ccc(Br)cc2)c(=O)n(C)c1=O do in these assays?
TAAR1 antag: -12; OXTR potentiator: -1; V1aR counter: 0; OXTR agonist: 1; TAAR1 agonist: 7

How did Cc1onc(-c2ccccc2)c1C(=O)Nc1nc(-c2ccc(F)c(F)c2)cs1 do in these assays?
TAAR1 antag: -2; OXTR potentiator: 7; V1aR counter: 2; OXTR agonist: 0; TAAR1 agonist: 39*

Results for COc1ccc(-c2noc(CCC(=O)N3CCN(c4cccc(OC)c4)CC3)n2)cc1 ?
TAAR1 antag: 53*; TAAR1 agonist: 11

What do the screens show for `CCCCN1C(=O)C(=O)NC[C@H]1Cc1cccc2ccccc12`?
TAAR1 antag: -9; TAAR1 agonist: -1

Results for Cn1c(N2CCN(C(c3ccccc3)c3ccccc3)CC2)nc2ccccc21 ?
TAAR1 antag: 50*; OXTR potentiator: -6; V1aR counter: 1; OXTR agonist: -2; TAAR1 agonist: 1

How did Cc1c(C(=O)NCC2COc3ccccc3O2)oc2ccc(S(=O)(=O)N3CCOCC3)cc12 (centres undefined) do in these assays?
TAAR1 antag: 58*; OXTR potentiator: -9; V1aR counter: 6; OXTR agonist: 8; TAAR1 agonist: 33

How did CCCOc1ccc(CCc2n[nH]c(=S)n2Cc2ccccc2)cc1 do in these assays?
TAAR1 antag: 51*; OXTR potentiator: -13; V1aR counter: 3; OXTR agonist: -1; TAAR1 agonist: 0

How did COc1ccccc1N1CCN(C(=O)C2CCN(S(=O)(=O)c3ccc4c(c3)CC(C)N4C(=O)C3CC3)CC2)CC1 (centres undefined) do in these assays?
TAAR1 antag: 57*; OXTR potentiator: -7; V1aR counter: 12; OXTR agonist: 5; TAAR1 agonist: 13

Results for COc1cc(/C=C/C(=O)c2ccc3c(c2)OCO3)cc(Cl)c1O ?
TAAR1 antag: 43; OXTR potentiator: -16; V1aR counter: 98*; OXTR agonist: 70*; TAAR1 agonist: 56*

How did Cc1c(C(=O)Nc2ccccc2)sc2nc(-c3ccccc3)cn12 do in these assays?
TAAR1 antag: 51*; OXTR potentiator: -19; V1aR counter: 9; OXTR agonist: 9; TAAR1 agonist: 23

How did CN(C)C(=O)c1ccc(Nc2nc(-c3cccs3)nc3ccccc23)cc1 do in these assays?
TAAR1 antag: 51*; OXTR potentiator: -9; V1aR counter: 1; OXTR agonist: 0; TAAR1 agonist: 9

How did COC(=O)c1c(C(=O)OC)c2ccccn2c1C(=O)c1ccc([N+](=O)[O-])cc1 do in these assays?
TAAR1 antag: 2; OXTR potentiator: -13; V1aR counter: 2; OXTR agonist: -2; TAAR1 agonist: 6

What do the screens show for `COc1ccc(C(=O)Nc2ccc(N3CCOCC3)cc2)cc1S(=O)(=O)N1CCOCC1`?
TAAR1 antag: -20; TAAR1 agonist: 1

What do the screens show for `CCCNC(=O)Cn1c(=O)/c(=C\c2ccc(-c3ccc([N+](=O)[O-])cc3)o2)s/c1=C\C(=O)C(C)(C)C`?
OXTR potentiator: -12; V1aR counter: 37*; OXTR agonist: 63*
